In ChEMBL document CHEMBL3627694, “Estrogenic activity of bis(4-hydroxyphenyl)methanes with cyclic hydrophobic structure” (Bioorg Med Chem, 2015):

Assays:
Homo sapiens = organism: Homo sapiens; assay: Ratio of RBA for human recombinant ER beta to RBA for human recombinant ER alpha
Method in brief: (§1)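 Human recombinant ERα or ERβ, 0.5 µg/tube, in buffer of 20 mM Tris–HCl pH 8.0, 0.3 M NaCl, 1 mM EDTA, 10 mM 2-mercaptoethanol, 0.2 mM PMSF. Incubated with 4 nM [6,7-³H]17β-estradiol ± unlabeled competitor, 4 °C, 18 h, in duplicate. Collected on nitrocellulose filter, washed, read by liquid scintillation. RBA taken with estradiol as 100; […] is the ERβ/ERα RBA ratio.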

[1] = target: T1, Estrogen receptor (Homo sapiens) (UniProt P03372); assay: Displacement of [6,7-3H]17 beta-estradiol from human recombinant ER alpha assessed as relative binding affinity incubated for 18 hrs at 4 degC by radiometric binding assay relative to estradiol; method in brief: as §1
T1 sequence (whole entry): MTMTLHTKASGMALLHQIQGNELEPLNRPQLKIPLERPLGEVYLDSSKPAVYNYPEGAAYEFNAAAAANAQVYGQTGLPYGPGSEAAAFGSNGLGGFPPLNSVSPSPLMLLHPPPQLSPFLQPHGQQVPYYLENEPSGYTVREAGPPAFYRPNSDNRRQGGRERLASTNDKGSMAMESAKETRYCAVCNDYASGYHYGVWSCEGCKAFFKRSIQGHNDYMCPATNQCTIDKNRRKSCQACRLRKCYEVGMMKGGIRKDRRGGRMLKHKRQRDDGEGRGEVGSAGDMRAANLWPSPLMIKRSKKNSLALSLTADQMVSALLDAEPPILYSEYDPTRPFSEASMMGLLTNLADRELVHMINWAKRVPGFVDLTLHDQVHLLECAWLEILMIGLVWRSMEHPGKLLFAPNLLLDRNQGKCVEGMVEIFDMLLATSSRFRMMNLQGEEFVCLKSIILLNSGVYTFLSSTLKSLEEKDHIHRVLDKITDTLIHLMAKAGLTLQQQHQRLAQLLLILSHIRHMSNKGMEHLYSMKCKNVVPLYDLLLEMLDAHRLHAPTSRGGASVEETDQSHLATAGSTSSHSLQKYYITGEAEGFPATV

MCF7 [2] = assay: Anti-estrogenic activity in human MCF7 cells assessed as reduction in estradiol-induced increase in cell proliferation incubated for 4 days by WST-8 assay; assay type: functional, cell-based; conditions: MCF7, 96 h
Method in brief: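 MCF-7 cells in phenol red-free low-glucose D-MEM with 5% sFBS, 2000 cells/well. Serial dilutions, 1×10^-13 to 1×10^-6 M, given with 0.1 nM estradiol, DMSO as control. 4 days in triplicate, medium with compound and estradiol renewed at day 2. Growth read by WST-8, absorbance at 450 nm after 2–4 h. IC50 from sigmoidal dose–response curves.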

[3] = target: Estrogen receptor beta (Homo sapiens) (UniProt Q92731); assay: Displacement of [6,7-3H]17 beta-estradiol from human recombinant ER beta assessed as relative binding affinity incubated for 18 hrs at 4 degC by radiometric binding assay relative to estradiol; method in brief: as §1
Estrogen receptor beta (Homo sapiens), sequence (Q92731 whole entry): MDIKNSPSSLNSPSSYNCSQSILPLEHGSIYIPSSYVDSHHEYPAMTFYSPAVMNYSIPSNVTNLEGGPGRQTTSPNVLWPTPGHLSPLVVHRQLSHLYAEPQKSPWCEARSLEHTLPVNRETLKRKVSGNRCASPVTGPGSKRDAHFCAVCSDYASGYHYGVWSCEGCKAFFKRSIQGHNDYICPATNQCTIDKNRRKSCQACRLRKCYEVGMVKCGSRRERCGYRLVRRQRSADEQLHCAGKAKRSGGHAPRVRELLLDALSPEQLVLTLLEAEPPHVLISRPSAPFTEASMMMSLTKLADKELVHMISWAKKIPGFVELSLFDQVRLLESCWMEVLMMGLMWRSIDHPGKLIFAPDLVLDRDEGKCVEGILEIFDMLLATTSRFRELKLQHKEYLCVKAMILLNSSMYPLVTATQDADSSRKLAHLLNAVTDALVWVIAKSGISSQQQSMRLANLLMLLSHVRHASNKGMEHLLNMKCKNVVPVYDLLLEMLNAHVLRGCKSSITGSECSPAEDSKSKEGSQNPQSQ

MCF7 [4] = assay: Estrogenic activity in human MCF7 cells assessed as increase in cell proliferation incubated for 4 days by WST-8 assay relative to estradiol; assay type: functional; conditions: MCF7, 96 h
Method in brief: (§2)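 MCF-7 cells kept in D-MEM with 10% FBS at 37 °C, 5% CO2. Before assay, switched to phenol red-free low-glucose D-MEM with 5% sFBS and seeded at 2000 cells/well. Serial dilutions, 1×10^-13 to 1×10^-6 M, given alone, DMSO as control. 4 days in triplicate, medium replaced after 2 days. WST-8 added, absorbance at 450 nm after 2–4 h. EC50 from sigmoidal curves; Emax relative to E2 as 100.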

MCF7 [5] = assay: Estrogenic activity in human MCF7 cells assessed as increase in cell proliferation incubated for 4 days by WST-8 assay; assay type: functional, cell-based; conditions: MCF7, 96 h; method in brief: as §2

Compound	Ratio (Homo sapiens)	RBA [1] [%]	IC50 (MCF7 [2]) [nM]	RBA [3] [%]	Emax (MCF7 [4]) [%]	EC50 (MCF7 [5]) [nM]
Oc1ccc(C(c2ccc(O)cc2)C2CCCC3(CCCCC3)C2)cc1 (stereo unspecified)	1.3	21.9	> 1000	29.3	74	0.8
CC1(C)CC(C(c2ccc(O)cc2)c2ccc(O)cc2)CC(C)(C)C1	1.2	28.4	63.1	35.2	32	
Oc1ccc(C(c2ccc(O)cc2)C2CCC3(CC2)OCCO3)cc1	0.5	0.465	> 1000	0.219	22	
Oc1ccc(C(c2ccc(O)cc2)C2CCCCC2)cc1	2.3	6.71	> 1000	15.5	79	54.1
CC1(C)CCC(C(c2ccc(O)cc2)c2ccc(O)cc2)CC1	1.2	3.64	> 1000	3.02	72	68.4
Oc1ccc(C(c2ccc(O)cc2)C2CCC(Cl)(Cl)CC2)cc1	0.2	0.662	> 1000	0.158	78	304
CC1(C)CCCC(C(c2ccc(O)cc2)c2ccc(O)cc2)C1 (stereo unspecified)	0.3	98.8	64.9	30.7	74	2.4
Oc1ccc(C(c2ccc(O)cc2)C2CCCC3(C2)SCCCS3)cc1 (stereo unspecified)	0.2	50.6	> 1000	8.43	80	0.39
Oc1ccc(C(c2ccc(O)cc2)C2CCCC(Cl)(Cl)C2)cc1 (stereo unspecified)	1	15.3	> 1000	15.7	70	4.6
Oc1ccc(C(c2ccc(O)cc2)C2CCCC2)cc1	3	4.61	> 1000	13.7	69	48.8
Oc1ccc(C(c2ccc(O)cc2)C2CCC(Br)(Br)CC2)cc1	0.2	0.957	> 1000	0.18	64	211
Oc1ccc(C(c2ccc(O)cc2)C2CCC(F)(F)CC2)cc1	1.3	2.71	> 1000	3.93	80	22.5
Oc1ccc(C(c2ccc(O)cc2)C2CCCC(F)(F)C2)cc1 (stereo unspecified)	0.7	5.78	19.6	4.29	58	16.6
